Compound activity as filed in PubChem.
An excerpt weighted towards active compounds, which were near 2.5% of everything screened.
NSD2 inh – NSD2 (human) methyltransferase inhibition | inhibition, % at 12.5 µM | O96028 | actives 0.54% (n = 310,000) | NSD2 peptide methylation, AlphaScreen, 120 min | AID 743445
CDK5 inh – inhibitors of human CDK5/p35 kinase. Q00535+Q15078. Recombinant CDK5/p35, ADP-Glo luminescence, 60 min. inhibition, % at 10 µM. actives 0.01% (n = 330,000). AID 488839;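 active = highest replicate inhibition of at least 50% and at least 75% of replicates reaching 50%; inconclusive = only one of the two criteria met; inactive = both criteria failed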
Dyrk1A ADPGlo – blocks rat Dyrk1A kinase activity; actives 0.43% (n = 310,000); ADP-Glo luminescence, NFATc1 peptide; inhibition, % at 12.5 µM
SR-BI uptake up – activators of SR-BI mediated HDL lipid uptake; CHO ldlA[mSR-BI] cells, DiI-HDL uptake fluorescence, 3 h; 100 = double the neutral-control signal; activation, % at 12.5 µM; actives 0.096% (n = 320,000);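 active = mean replicate activation of at least 60% and every replicate at or above 60%; inconclusive = mean or all-replicate condition met, but not both; inactive = mean below 60% and not all replicates reaching 60%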
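Test system: SR-BI-overexpressing, LDLR-lacking CHO cells. Measured by: DiI fluorescence, bottom read. Medium: Ham's F12 with 0.5% BSA, HEPES 25 mM, pH 7.4. Timing: 3 h uptake period with compound, 37 °C.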
dFosB act-1 – enhances mouse delta FosB homodimer DNA binding | P13346 | purified delta FosB, TAMRA-CDK5 oligo fluorescence polarization; percent of positive-control signal above neutral wells | activation, % at 25 µM | actives 0.99% (n = 340,000) | AID 493131;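 active = mean activation above about 17%, with every replicate also reaching it, limit read from the data, passing the limit was not always enough; inconclusive = only one of the two conditions met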
Target sequence (P13346 whole entry, looked up): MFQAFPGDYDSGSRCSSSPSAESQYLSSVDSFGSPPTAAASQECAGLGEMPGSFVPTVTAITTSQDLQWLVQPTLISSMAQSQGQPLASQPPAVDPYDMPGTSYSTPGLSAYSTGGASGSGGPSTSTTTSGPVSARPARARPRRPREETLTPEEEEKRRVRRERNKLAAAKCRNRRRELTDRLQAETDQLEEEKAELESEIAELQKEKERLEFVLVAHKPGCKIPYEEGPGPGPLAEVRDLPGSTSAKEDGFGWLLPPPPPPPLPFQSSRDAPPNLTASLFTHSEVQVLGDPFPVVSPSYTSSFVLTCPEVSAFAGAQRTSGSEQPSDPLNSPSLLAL
SR-BI DiI inh – inhibitors of mouse SR-BI mediated HDL lipid uptake; Q61009; actives 0.96% (n = 320,000); AID 488896; ldlA[mSR-BI] CHO cells, DiI-HDL uptake fluorescence, 3 h; inhibition, % at 12.5 µM;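 active = mean replicate inhibition of at least 70% and a set share of replicates each scoring 70 or more; inconclusive = meets just one of the two criteria; inactive = fails both criteria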
dFosB act-2 – delta FosB (mouse) homodimer activation; shares compounds with dFosB act-1; 2,400 tested, under 10 active; purified delta FosB, TAMRA-CDK5 oligo fluorescence polarization; normalised: neutral wells 0, positive control 100; AID 588690; activation, % at 24.9 µM;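 active = highest replicate activation at or above 34% and every replicate reaching that threshold; inconclusive = meets only one of the two criteria; inactive = meets neither criterion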;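 also: higher polarization means more probe DNA bound by delta FosB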
Of the large screens only hits and unclear results are named; the others gave an inactive call (follow-up assays come after a bar, where shown). Rule as the data show it, unless noted: active = inhibition above about 50%; inactive = the rest.

O=C(CN1C(=O)S/C(=C\c2ccc(Cl)cc2)C1=O)NC1C=CS(=O)(=O)C1 (stereo unspecified)	dFosB act-1 20.2 | dFosB act-2 inactive
O=c1[nH]c(/C(Cl)=C/c2cc(Cl)ccc2O)nc2cc(Cl)ccc12	dFosB act-1 31 | dFosB act-2 inactive
COC(=O)c1ccc(NC(=O)CNC(=O)c2sc3ccccc3c2Cl)cc1	dFosB act-1 53 | dFosB act-2 inactive
N#Cc1cccc(NC(=O)COC(=O)c2ccccc2Sc2ccccc2C#N)c1	none
CCc1ccccc1NC(=O)[C@@H]1CCCN1S(=O)(=O)c1cccc2cccnc12	none (no result: CDK5 inh, Dyrk1A ADPGlo, SR-BI uptake up, dFosB act-1, SR-BI DiI inh)
O=C(COc1ccc(F)cc1Cl)N(Cc1nnc(-c2ccccc2Cl)o1)C1CC1	none
CCOc1cc2[nH]c(=S)n(Cc3ccc(C)o3)c(=O)c2cc1OCC	dFosB act-1 34.2 | dFosB act-2 inactive
O=C(CNS(=O)(=O)c1cc2ccccc2s1)N1CCN(c2ccccn2)CC1	none (no result: CDK5 inh, Dyrk1A ADPGlo, SR-BI uptake up, dFosB act-1, SR-BI DiI inh)
O=[N+]([O-])c1cc2c(cc1/C=N\NS(=O)(=O)c1ccccc1)OCO2	none
COc1ccc(NC(=O)Cn2nnc(C(=O)NCc3ccc(C)cc3)c2N)cc1Cl	none
Cc1ccc(CN2CCC(=O)N2)cc1	none
CCOc1ccc2nc(NC(=O)CC3Oc4ccccc4NC3=O)sc2c1 (stereo unspecified)	dFosB act-1 28.7 (no result: SR-BI uptake up, SR-BI DiI inh) | dFosB act-2 inactive
O=C(CCNS(=O)(=O)c1ccc2[nH]c(=O)oc2c1)Nc1ccccc1	none
Cc1ccc(CNC(=O)COC(=O)c2cc(=O)[nH]c3ccccc23)cc1	dFosB act-1 55 | dFosB act-2 inactive
Cc1cc(/C=C(\C#N)c2nc3ccccc3[nH]2)c(C)n1C	none
O=C(COCc1cc(-c2ccc3c(c2)OCO3)on1)Nc1cccnc1Cl	none
COc1ccc(/C=C2\SC(=O)N(CC(=O)Nc3ccccc3O)C2=O)cc1OC	none
COC(=O)c1cc(OC)c(OC)cc1NC(=O)c1ccccc1	none
COc1ccccc1C(=O)Nc1nc2cc3c(cc2s1)OCCO3	dFosB act-1 31 (no result: NSD2 inh) | dFosB act-2 inactive
COc1ccccc1NC(=O)CN1CCN(CC(=O)Nc2ccc(F)cc2)CC1	none
Cc1ccc(S(=O)(=O)N2CCC(C(=O)N[C@H](C(=O)NCc3ccco3)C(C)C)CC2)cc1	dFosB act-1 17.7 | dFosB act-2 inactive
O=C(O)CC1(C(=O)O)CC2C=CC1C2 (stereo unspecified)	none (no result: CDK5 inh, Dyrk1A ADPGlo, SR-BI uptake up, dFosB act-1, SR-BI DiI inh)
O=C(Cn1c(=O)oc2cc(S(=O)(=O)N3CCCC3)ccc21)NC1CCCc2ccccc21 (stereo unspecified)	dFosB act-1 26 (no result: NSD2 inh) | dFosB act-2 inactive
NS(=O)(=O)c1ccc(NC(=O)COC(=O)/C(=C/c2cccs2)c2cccs2)cc1	dFosB act-1 27 (no result: NSD2 inh, SR-BI uptake up, SR-BI DiI inh) | dFosB act-2 inactive
Cc1noc(C)c1COc1ccc(C(=O)NCC(c2c(F)cccc2Cl)N(C)C)cc1 (stereo unspecified)	none
CCCCN(C(=O)c1cc(Cl)nc2ccccc12)c1c(N)n(Cc2ccccc2)c(=O)[nH]c1=O	dFosB act-1 27 | dFosB act-2 inactive
C#CCOCCOCCOCCNc1nc(N2CCOCC2)nc(N2CCN(C(=O)[C@H](Cc3cc4ccccc4[nH]3)n3cc([C@@H](N)C(C)CC)nn3)CC2)n1 (stereo partly specified)	none (no result: NSD2 inh)
Cc1cnc(C(=O)OCC(=O)c2cc(C)n(CCc3ccc(F)cc3)c2C)cn1	none (no result: CDK5 inh, Dyrk1A ADPGlo, SR-BI uptake up, dFosB act-1, SR-BI DiI inh)
C=CCOc1ccc(/C=C/C(=O)OCC(=O)NNC(=O)c2ccccc2F)cc1	none (no result: Dyrk1A ADPGlo)
O=Cc1cn(-c2ccccc2)nc1-c1cc2cc(O)ccc2oc1=O	dFosB act-1 24.8 | dFosB act-2 inactive
CSc1nc(C(C)C)ccc1CNC(=O)CC(C)c1ccccc1 (stereo unspecified)	none
CC[C@@]1(C(=O)OC)N[C@H](CN(C)S(=O)(=O)c2ccc(-c3ccccc3)cc2)[C@@H]2C(=O)N(C)C(=O)[C@@H]21	none (no result: NSD2 inh, Dyrk1A ADPGlo)
CCc1ccc(Nc2n[n+](-c3ccccc3)c(-c3ccc(SC)cc3)s2)cc1	dFosB act-1 31 (no result: NSD2 inh) | dFosB act-2 inactive
O=C(c1ccco1)N1CCN(C(=O)c2ccc(CS(=O)c3ccc(F)cc3)o2)CC1 (stereo unspecified)	none
O=C(/C=C/c1ccccc1)Nc1ccc(Br)cn1	dFosB act-1 23 (no result: Dyrk1A ADPGlo) | dFosB act-2 inactive
COc1ccc(NC(=O)C(=O)NCCN2CCN(C(=O)c3cccc(Br)c3)CC2)cc1	none
O=C(Cn1c2ccc(F)cc2c2nc3n(c(=O)c21)CCS3)Nc1ccccc1C(F)(F)F	dFosB act-1 50.3 | dFosB act-2 inactive
CC1(C(=O)NS(=O)(=O)Cc2ccccc2)CCN1C(=O)Cc1cc(F)ccc1F (stereo unspecified)	none (no result: CDK5 inh, Dyrk1A ADPGlo, SR-BI uptake up, dFosB act-1, SR-BI DiI inh)
NC(=O)C1CCN(C(=O)c2ccc3c(=O)n(Cc4ccco4)c(SCC(=O)c4ccccc4)nc3c2)CC1	dFosB act-1 36 | dFosB act-2 inactive
CCOC(=O)c1cccc(NC(=O)Cn2c(CC(=O)NC)nc3ccccc32)c1	dFosB act-1 41 | dFosB act-2 inactive
COc1ccc(C(=O)Nc2ccc3c(c2)C(=O)NC3=O)cc1	dFosB act-1 49.1 (no result: NSD2 inh) | dFosB act-2 inactive
O=C(NCc1cccs1)c1ccc(Cl)c(S(=O)(=O)N2CCCC2)c1	none
O=c1[nH]cnc2c1sc1nc3c(c(-c4ccc(Cl)cc4)c12)CCC3	none
Cc1cccc(C)c1NC(=O)CNC(=O)CCC(=O)N1CCOCC1	none
O=C(CNC(=O)c1ccc(Cl)cc1Cl)OCC(=O)N1CCOCC1	none (no result: CDK5 inh, Dyrk1A ADPGlo, SR-BI uptake up, dFosB act-1, SR-BI DiI inh)
COc1cc(-c2ccc3c(=O)c4ccccc4n(C)c3c2)cc(OC)c1OC	dFosB act-1 35 (no result: NSD2 inh) | dFosB act-2 inactive
Cn1c(=O)c2c(SCC(=O)Nc3ccccc3F)nc(C3CC3)nc2n(C)c1=O	dFosB act-1 23.7 | dFosB act-2 inactive
c1ccc(Nc2nc(Nc3ccccc3)nc(N3CCNCC3)n2)cc1	none
Cc1noc(C)c1CSCC(=O)Nc1nc2c(F)cc(F)cc2s1	none (no result: Dyrk1A ADPGlo)
CC(=O)c1ccc(C(=O)Nc2ccc3c(c2)C(=O)NC3=O)cc1	dFosB act-1 31.7 (no result: NSD2 inh) | dFosB act-2 inactive
C/C(=N\NC(=O)c1nnn(-c2nonc2N)c1CSc1ccc(C)cc1)c1ccco1	dFosB act-1 18.4 | dFosB act-2 inactive
O=C(NCc1ccco1)c1ccc2c(=O)n(-c3ccccc3)c(=O)n(Cc3cccc(F)c3)c2c1	dFosB act-1 47 (no result: NSD2 inh) | dFosB act-2 inactive
CCOc1cccc(/C=C2/NC(=O)N(CC(=O)Nc3cccc(C)c3)C2=O)c1O	dFosB act-1 23.4 | dFosB act-2 inactive
Cc1cccc(C)c1NS(=O)(=O)c1ccc(NC(=O)c2ccc(Cl)c([N+](=O)[O-])c2)cc1	dFosB act-1 40 | dFosB act-2 inactive
